Compounds with a hit are over-represented: about 5.5% of the library has one in this group of screens.
STAT1 inh: STAT1 signaling inhibition. NIH 3T3 STAT1-luciferase reporter, IFN-gamma, luminescence. 200,000 compounds, 0.35% hits. inhibition, % at 5.5 µM;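 active means inhibition above a set limit, the mean inhibition across all tested compounds plus 3 SD, cut at about 34% in these data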;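 further: 0% = IFN-gamma with DMSO and 100% = IFN-gamma with 300 µM nifuroxazide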
STAT3 activator: activators of IL-6 induced STAT3 signaling | activation (% of control), % at 5.6 µM | 190,000 compounds, 0.91% hits | U3A cells, IL-6 STAT3-luciferase reporter, luminescence; 100% = signal with IL-6 EC80 alone;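 active means activation above the screen-wide mean of compound activation plus 3 SD, cut at about 130% in these data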;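 further: 0% = background luminescence of wells with medium and substrate only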
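Test system: Human STAT1-deficient U3A cells with stable STAT3-luciferase reporter | Also added: Interleukin-6, 33 ng/mL | Timing: Compound pre-incubation 1 h before IL-6, then 6 h stimulation at 37 °C | Technique: Luciferase reporter luminescence | Read-out: Percent of IL-6-only median luminescence | Benchmarks: IL-6-only wells as 100% reference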
STAT3 inh: reduces IL-6 driven STAT3 reporter signal. U3A cells, IL-6 STAT3-luciferase reporter, luminescence; host cell line lacks STAT1. inhibition, % at 5.5 µM. 190,000 compounds, 0.89% hits;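 active means inhibition above the mean inhibition across all screened compounds plus 3 SD, cut at about 44% in these data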;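 further: 0% = DMSO only wells and 100% = 100 µM nifuroxazide control wells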
KCC2 mod: modulators of human KCC2 chloride dependent transport | KCC2 cells, thallium flux FluoZin-2 fluorescence | 190,000 compounds, 2.2% hits | B-score of Tl+ flux slope (higher = more flux/activation; lower = inhibition) at 10 µM | Q9H2X9;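 active means thallium flux slope and its plate-corrected score both differing from the plate sample mean at a set confidence after two filtering rounds, in either direction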;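 further: slope of fluorescence scaled to starting intensity during 10 to 20 s after thallium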
Target sequence (Q9H2X9 whole entry, looked up): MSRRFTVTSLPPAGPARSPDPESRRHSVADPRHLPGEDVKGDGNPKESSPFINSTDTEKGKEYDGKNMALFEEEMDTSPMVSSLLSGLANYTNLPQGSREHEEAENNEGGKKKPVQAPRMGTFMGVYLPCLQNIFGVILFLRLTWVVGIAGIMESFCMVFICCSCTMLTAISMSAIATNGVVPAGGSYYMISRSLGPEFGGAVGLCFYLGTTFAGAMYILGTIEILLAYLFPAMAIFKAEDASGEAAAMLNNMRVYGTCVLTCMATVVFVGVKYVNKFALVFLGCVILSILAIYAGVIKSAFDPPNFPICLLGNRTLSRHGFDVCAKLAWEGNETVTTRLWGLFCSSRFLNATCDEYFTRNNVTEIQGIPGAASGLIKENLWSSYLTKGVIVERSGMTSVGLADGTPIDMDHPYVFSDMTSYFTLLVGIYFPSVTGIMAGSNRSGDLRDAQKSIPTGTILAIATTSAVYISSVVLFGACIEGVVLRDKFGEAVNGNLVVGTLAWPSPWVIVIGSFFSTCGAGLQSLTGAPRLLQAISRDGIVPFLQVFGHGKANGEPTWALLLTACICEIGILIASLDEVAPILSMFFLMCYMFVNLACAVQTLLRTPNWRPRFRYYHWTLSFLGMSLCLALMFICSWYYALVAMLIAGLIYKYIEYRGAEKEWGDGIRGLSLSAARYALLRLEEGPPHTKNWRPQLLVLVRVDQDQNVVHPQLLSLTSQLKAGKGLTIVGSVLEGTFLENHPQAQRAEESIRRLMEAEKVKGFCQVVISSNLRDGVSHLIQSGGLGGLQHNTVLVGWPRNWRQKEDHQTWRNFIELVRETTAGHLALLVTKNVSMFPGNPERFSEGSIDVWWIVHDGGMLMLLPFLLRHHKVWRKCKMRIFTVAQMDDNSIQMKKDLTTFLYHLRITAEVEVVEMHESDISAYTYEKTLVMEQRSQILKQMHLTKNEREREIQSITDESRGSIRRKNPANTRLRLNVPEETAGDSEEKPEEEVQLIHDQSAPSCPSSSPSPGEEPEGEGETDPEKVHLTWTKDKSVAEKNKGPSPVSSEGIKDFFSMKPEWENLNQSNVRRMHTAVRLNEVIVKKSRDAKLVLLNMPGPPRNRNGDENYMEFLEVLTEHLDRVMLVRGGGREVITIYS
HSV augment: HSV replication enhancement | 220,000 compounds, 0.005% hits | HSV replication augmentation in cells, fold increase | AID 1956 | maximum fold increase; in the data active means maximum fold increase above about 1.5; inconclusive means no clear call, values can overlap the other calls; tested in PC3 cells
STAT1 act: increases IFN-gamma driven STAT1 reporter signal; activation (% of control), % at 5.5 µM; NIH 3T3 STAT1-luciferase reporter, luminescence; 100% = IFN-gamma alone, no compound; 200,000 compounds, 2.6% hits;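 active means activation above the screen-wide mean activation plus 3 SD, cut at about 130% in these data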;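 further: raw ratio to IFN-gamma control signal so 100% means no change and 0% no light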
KCC2 sec1: KCC2 (human) modulation, secondary assay. AID 1713. shares compounds with KCC2 mod. 3,700 compounds, 15% hits. HEK293-KCC2, thallium flux, FluoZin2 fluorescence; stronger effect = higher value. normalised thallium flux (F/F0 slope) at 10 µM;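 active means thallium flux slope above the same plate's solvent-only control mean plus 3 SD; inconclusive means the two replicate wells disagree; inactive means no significant difference from solvent-only control wells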
KCC2 bumet counter: bumetanide-insensitive thallium flux in KCC2 cells with ouabain, counter-screen | shares compounds with KCC2 mod | HEK293-KCC2 + bumetanide/ouabain, thallium flux FluoZin2; stronger effect = higher value | normalized thallium flux at 10 µM | 3,700 compounds, 49% hits | AID 1714;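 active means thallium entry rate above the same plate's blocked-transporter control wells by more than 3 SD; inconclusive means the two repeat wells disagree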;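 further: raw slope of fluorescence over initial fluorescence between 10 and 20 s after thallium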
KCC2 sec2: confirmation of human KCC2 transport modulators | shares compounds with KCC2 mod | HEK293-KCC2, thallium flux FluoZin2 fluorescence; actives lie on both sides; F/F0 rise rate, 10–20 s post-thallium | normalized thallium flux at 10 µM | 3,700 compounds, 23% hits;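 active means thallium flux slope more than 3 SD above or below the plate's solvent-only control mean, mostly below; inconclusive means the two repeat wells disagreed; inactive means no significant shift from solvent-only controls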;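 further: raw slope with 0.1% DMSO as baseline and bumetanide as block control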
HEK counter1: parental HEK flux effect, counter-screen | shares compounds with KCC2 mod | HEK293 parental cells, thallium flux FluoZin2, ouabain; baseline-ratio fluorescence slope, 10–20 s after thallium | thallium flux rate (normalised fluorescence) at 10 µM | 3,700 compounds, 46% hits | AID 1716;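 active means thallium flux rate significantly above the same plate's solvent-only control wells, beyond their mean plus 3 SD; inconclusive means the two replicate wells gave conflicting results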
KCC2 retest ouab: KCC2 (human) modulation, ouabain retest | AID 1717 | shares compounds with KCC2 mod | 3,700 compounds, 48% hits | HEK293-KCC2, thallium flux FluoZin2 fluorescence; bidirectional: low = inhibitor, high = activator | raw Tl+ flux slope (below DMSO = inhibition, above = activation) at 10 µM;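 active means thallium flux slope beyond 3 SD from same-plate DMSO control mean in most replicates, usually higher, sometimes lower; inconclusive means repeat tests gave conflicting results; inactive means no significant difference from controls in most replicates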;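 further: slope of initial-normalized fluorescence between seconds 10 and 20 after thallium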
HEK counter2: acts in parental HEK cells, second KCC2 counter-screen; HEK293 parental, thallium flux FluoZin-2 fluorescence slope; shares compounds with KCC2 mod; AID 1718; 3,700 compounds, 33% hits; thallium flux slope at 10 µM;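 active means thallium flux slope above the same plate's solvent-control mean plus 3 SD in both duplicate wells; inconclusive means duplicate wells that disagreed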;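 further: run without ouabain in cells lacking the KCC2 cotransporter; slope of fluorescence scaled to its starting value between 10 and 20 s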
* hit, by the source's call; i = inactive; u = inconclusive; x = no result shown.

SMILES	STAT1 inh	STAT3 activator	STAT3 inh	KCC2 mod	HSV augment	STAT1 act	KCC2 sec1	KCC2 bumet counter	KCC2 sec2	HEK counter1	KCC2 retest ouab	HEK counter2
Cc1occc1C(=O)N/N=C/c1ccc(Br)s1	-46	96	10	78*	i	139*	u	0.03*	0.032	0.036*	0.052*	0.022*
COc1cccc(C(=O)Nc2nnc(-c3ccc(Cl)cc3)o2)c1	x	x	x	46*	i	x	u	0.11*	0.095*	0.095*	0.1*	0.089*
O=C(O)CCC(=O)Nc1nc(-c2ccccc2)cs1	-1	102	2	0.44	i	101	x	x	x	x	x	x
COc1ccc(OCC(=O)NC(=S)Nc2ccc3c4c(cccc24)CC3)cc1	-13	102	2	29*	i	112	0.011	0.079*	0.035	0.031*	0.036*	0.014*
Cc1ccc(S(=O)(=O)N2CCN(C(C)C(=O)Nc3ccccc3-c3ccccc3)CC2)cc1 (centres undefined)	3	102	-2	-0.077	i	98	x	x	x	x	x	x
O=C(COc1ccc([N+](=O)[O-])cc1)NNC(=S)NC(=O)c1ccc(Br)cc1	-3	102	5	6*	i	102	u	0.029*	0.03	0.018*	0.027*	u
CCn1c(CSc2nc3ccccc3s2)nnc1SCC(N)=O	-2	103	0	0.055	i	102	x	x	x	x	x	x
Cc1onc(-c2ccccc2)c1C(=O)NNC(=S)NC(=O)/C=C/c1ccccc1	-9	101	2	6.3*	i	108	0.013*	0.037*	0.035	0.017*	0.035*	0.012*
COc1cccc(NC(=O)CCSc2ccc(C)cc2)c1	-10	103	1	-1.5	i	109	x	x	x	x	x	x
O=C(COC(=O)[C@@H]1CC(O)CN1S(=O)(=O)c1ccc2c(c1)OCCO2)Nc1ccccc1F (some centres undefined)	3	105	-1	0.17	i	99	x	x	x	x	x	x
C=CCC(CC=C)(NC(=O)c1ccccc1C)c1ccccc1	-9	107	-3	-0.11	i	108	x	x	x	x	x	x
Cc1ccc(/C=C/C(=O)Nc2sc3c(c2C#N)CCCC3)o1	2	91	10	0.28	i	98	x	x	x	x	x	x
Cc1ccc(-c2c[n+](Cc3ccc(Cl)c(Cl)c3)c3n2CCC3)cc1	12	95	4	0.74	x	89	x	x	x	x	x	x
CSc1ccc(/C=N/NC(=O)CNc2cccc3ccccc23)cc1	-1	121	-25	-0.25	i	101	x	x	x	x	x	x
c1ccc(CCNc2ncnc3sccc23)nc1	-1	73	36	0.73	i	99	x	x	x	x	x	x
S=c1[nH]c2ccccc2n2cccc12	x	x	x	22*	i	x	0.017*	0.087*	u	0.028*	0.048*	0.018*
COC1=C/C(=C/c2c(N)n3cc(C)sc3nc2=O)C=CC1=O	-3	110	-6	-6.6*	i	102	0.0038*	-0.0015*	0.017*	0.0028*	0.008*	0.006*
Nc1ccc(C(=O)Nc2nccs2)cc1	-31	97	6	0.074	i	127	x	x	x	x	x	x
O=C1S/C(=C/c2ccc(N3CCOCC3)o2)C(=O)N1Cc1ccc(F)cc1	3	92	14	x	u	97	x	x	x	x	x	x
COc1ccc(Oc2c(Cl)cnn(-c3ccc(F)cc3)c2=O)cc1	1	106	-2	-3.1*	i	99	0.0084	u	0.032	0.0062	0.017*	0.0092
O=S(=O)(N/N=C\c1ccc(-c2ccccc2Cl)o1)c1ccccc1	2	93	11	-2.2	i	97	x	x	x	x	x	x
Cc1ccc(SCC(=O)N2c3ccccc3Sc3ccccc32)cc1	8	96	16	x	i	93	x	x	x	x	x	x
O=C(N/N=C/c1ccc[nH]1)c1sc2ccccc2c1Cl	-22	117	-12	9.7*	i	120	0.014*	0.094*	0.029	0.024*	0.05*	0.011*
CC1Cc2ccccc2N1C(=O)COC(=O)c1cccnc1Cl (centres undefined)	-10	103	0	-4*	i	109	0.0071	0.0061	0.027	0.0064	u	u
CC(=O)Oc1c(-c2ccco2)oc2ccccc2c1=O	-11	108	-1	40*	u	110	0.045*	0.071*	0.057*	0.057*	0.056*	0.056*
SMILES	STAT1 inh	STAT3 activator	STAT3 inh	KCC2 mod	HSV augment	STAT1 act	KCC2 sec1	KCC2 bumet counter	KCC2 sec2	HEK counter1	KCC2 retest ouab	HEK counter2
CCOC(=O)C1=C(C)NC(SCC(N)=O)=C(C#N)C1c1cccs1 (centres undefined)	2	101	3	-0.0079	i	99	x	x	x	x	x	x
O=C(NC(=S)NNC(=O)c1cc2ccccc2cc1O)c1ccco1	-1	107	-2	48*	i	101	0.021*	0.073*	0.034	0.05*	0.058*	0.014*
CSc1cccc(NC(=O)/C=C/c2ccc(Cl)cc2)c1	-12	89	19	0.53	i	111	x	x	x	x	x	x
COc1ccc(C(=O)NC(=S)NNC(=O)COc2ccccc2)cc1	30	72	38	35*	i	70	0.023*	0.072*	u	0.036*	0.051*	0.021*
CNC(=S)N/N=C/c1ccc(N(C)C)cc1	x	x	x	1	i	x	x	x	x	x	x	x
COc1ccc(C(=O)NNC(=S)NC(=O)C(C)(C)C)cc1	-9	100	7	24*	i	106	0.024*	0.036*	u	0.043*	0.042*	0.014*
O=[N+]([O-])c1ccccc1/C=N/Nc1nccnc1Cl	-21	107	2	0.66	i	118	x	x	x	x	x	x
O=C(Oc1ccccc1)c1ccc(COC(=O)c2cnccn2)cc1	3	103	-3	x	x	97	x	x	x	x	x	x
O=C(NC(=S)N1CCN(c2ccccn2)CC1)c1ccccc1	1	94	10	17*	i	99	0.0062	0.043*	0.035	0.03*	0.039*	0.019*
